From PubChem BioAssay
Records with an inconclusive call do not appear.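 Rule for the calls, unless noted: active = inhibition over a set limit, the all-compound mean plus 3 SD, in both replicate runs; inconclusive = over that limit in just one replicate run; inactive = at or under that limit in both runs.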

How the values were obtained:
[1] = S. cerevisiae growth inhibition in permissive medium (OD615), pilot counter-assay for S. cerevisiae lifespan shortening project, permissive growth control (AID 705;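 active = growth inhibition above 25% in both replicates, a cutoff set 3 SD above the mean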); conditions: OD615, 24 h, at 10 µM, stronger effect = higher value
Summary of the method: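 System: Engineered DeaD yeast | Buffer or medium: SC raffinose/galactose permissive medium | Doses: 10 µM single dose, 0.25% DMSO | Times: 24 h exposure, 30 °C | Measured by: OD615 turbidity read | Read-out: Yeast growth inhibition indicated by reduced 24 h OD615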

[2] = S. cerevisiae growth inhibition in restrictive medium, OD615, pilot screen, restrictive growth control, yeast lifespan reduction project (AID 706;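 active = growth inhibition above a set limit, 3 SD over mean compound inhibition, in both replicates, cut at about 43% in these data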;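 note: modified DeaD lifespan yeast strain shifted to restrictive glucose medium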); conditions: OD615, 48 h, at 10 µM, stronger effect = higher value
Summary of the method: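 Assay system: engineered S. cerevisiae DeaD strain; Buffer or medium: CSMM-D glucose medium; Dosing: 10 µM compound, 0.25% DMSO; Times: cell pre-growth 4 h, compound exposure 48 h, 30 °C; Detection: absorbance (optical density) measured at 615 nm.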

[3] = doxorubicin toxicity protection in MRP-1 cells – H69AR cells, CellTiter-Glo, duplicate, MRP-1 activator project, pilot screen (AID 807;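 active = viability increase at or above a cutoff of the median across tested compounds plus 3 SD, cut at about 8.5% in these data, passing the limit was not always enough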;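 note: compound pretreatment 18-22 h then 72 h combined with doxorubicin; 0% = doxorubicin alone and 100% = vehicle without doxorubicin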); conditions: H69AR viability with doxorubicin, CellTiter-Glo luminescence; at 10 µM; stronger effect = higher value
[4] = viability of HCT116 without oncogenic beta-catenin – human colon tumor cells, pilot screen (AID 823;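 active = cell viability at or below a set limit in both duplicate runs, the limit being the all-compound median minus 4 SD, cut at about 23% in these data, passing the limit was not always enough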;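 note: 0% = wells killed by 20 µM Hyamine and 100% = untreated DMSO cell wells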); conditions: HCT116 beta-catenin knockout viability, CellTiter-Glo, 60 h; at 10 µM; stronger effect = lower value
[5] = viability of PTEN-null HCT116 cells – cell-based, HCT116 clonal line, CellTiter-Glo, pilot screen (AID 824;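 active = viability at or below 27.92% in each of two runs, the all-compound median minus 4 SD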;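 note: 0% = 20 µM Hyamine control and 100% = vehicle cell control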); conditions: HCT116 PTEN-deleted viability, 60 h, at 10 µM, stronger effect = lower value
[6] = RAM pathway blockade in budding yeast – dse1pr::URA3 reporter, 5-FOA selection, pilot screen (AID 869);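 note: 0% = DMSO wells with no growth and 100% = 10 µM 1-NA-PP1 with full growth; RAM network block rescues cells from 5-FOA so hits raise OD615 growth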; conditions: S. cerevisiae dse1pr::URA3 5-FOA growth, OD615, 2 d; at 10 µM; stronger effect = higher value; strain carries analog-sensitive mutant Cbk1 kinase
[7] = RAM signaling pathway blockade in yeast – S. cerevisiae, Pdr1DBD-CYC8 efflux-inhibited sensitized strain, primary screen (AID 1298;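 active = RAM network inhibition above 8.4% in each of two replicates, 3 SD over the compound average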;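 note: 0% = DMSO untreated cells without growth and 100% = 10 µM 1-NA-PP1 full growth; higher means more yeast growth rescued from 5-FOA killing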); conditions: S. cerevisiae cbk1-as DSE1-URA3 strain, 5-FOA growth OD615, 2 d; at 50 µM; stronger effect = higher value

Cc1ccc(NC(=O)c2cnc3scc(C)n3c2=O)c(C)c1
inactive: growth inhibition [1] -4.27% | growth inhibition [2] -12.6% | viability increase [3] -3.97% | viability [4] 106% | viability [5] 96.5% | inhibition [6] -0.14% | RAM network inhibition [7] 1.14%

COC(=O)c1ccc(-c2nc(-c3cccs3)no2)cc1
inactive: growth inhibition [1] 11.1% | growth inhibition [2] 10.5% | viability increase [3] -5.21% | viability [4] 84.1% | viability [5] 76.7% | inhibition [6] 2.32% | RAM network inhibition [7] 0.79%

Cc1onc(-c2ccccc2)c1C(=O)Nc1ccccc1C#N
inactive: growth inhibition [1] -5.39% | growth inhibition [2] -4.02% | viability increase [3] -2.87% | viability [4] 97.3% | viability [5] 91.8% | inhibition [6] 1.89% | RAM network inhibition [7] 2.87%

CC(=O)Nc1c(-c2ccccc2)nc2ncccn12
inactive: growth inhibition [1] -4.64% | growth inhibition [2] -5.57% | viability increase [3] -0.33% | viability [4] 108% | viability [5] 95.4% | inhibition [6] 2.77% | RAM network inhibition [7] 0.97%

Cc1nc2c3ccccc3n(CC(=O)c3ccc(F)cc3)c(=O)n2n1
inactive: growth inhibition [1] -13.8% | growth inhibition [2] -4.75% | viability increase [3] -2.79% | viability [4] 96.8% | viability [5] 94.7% | inhibition [6] 3.38% | RAM network inhibition [7] 3.78%

COC(=O)c1ccccc1NC(=O)CS(=O)(=O)Cc1nc(-c2ccc(C)cc2)oc1C
inactive: growth inhibition [1] -9.1% | growth inhibition [2] -21.8% | viability increase [3] -2.52% | viability [4] 93.5% | viability [5] 87.8% | inhibition [6] 4.7% | RAM network inhibition [7] 4.03%

COc1ccc(S(=O)(=O)N2CCC(C(=O)N3CCc4ccccc4C3)CC2)cc1OC
inactive: growth inhibition [1] 1.07% | growth inhibition [2] 1.26% | viability increase [3] -2.24% | viability [4] 89.4% | viability [5] 87.6% | inhibition [6] -0.455% | RAM network inhibition [7] 5.37%

CCC(Sc1nc(C)cc(=O)[nH]1)C(=O)Nc1sc2c(c1C#N)CCCC2 (configuration not stated)
inactive: growth inhibition [1] -14% | growth inhibition [2] -12.3% | viability increase [3] -3.49% | viability [4] 92.9% | viability [5] 91.4% | inhibition [6] 2.01% | RAM network inhibition [7] 6.25%

COc1cccc(Cn2nnc(C(=O)NCc3ccc(F)cc3)c2N)c1
inactive: growth inhibition [1] -5.24% | growth inhibition [2] -6.34% | viability increase [3] -1.74% | viability [4] 95% | viability [5] 85.6% | inhibition [6] 0.99% | RAM network inhibition [7] 3.37%

N=c1sccn1CC(=O)Nc1ccccc1-c1ccccc1
inactive: growth inhibition [1] -5.55% | growth inhibition [2] -3.2% | viability increase [3] -2.08% | viability [4] 94.3% | viability [5] 95.8% | inhibition [6] 2.95% | RAM network inhibition [7] 3.6%

Oc1ccccc1-c1nnc(COc2ccccc2)o1
inactive: growth inhibition [1] -1.18% | growth inhibition [2] 14.6% | viability increase [3] -1.43% | viability [4] 72.2% | viability [5] 75.5% | inhibition [6] 1.24% | RAM network inhibition [7] 5.2%

CC1CCCN(Cc2nc3c(c(=O)n(C)c(=O)n3C)n2Cc2c(F)cccc2Cl)C1 (configuration not stated)
inactive: growth inhibition [1] -8.39% | growth inhibition [2] -6.31% | viability increase [3] -4.6% | viability [4] 84.4% | viability [5] 80.2% | inhibition [6] 1.09% | RAM network inhibition [7] 10.9%

Cc1noc(C(=O)N2CC3(C)CC2CC(C)(C)C3)c1Cl (configuration not stated)
inactive: growth inhibition [1] -13% | growth inhibition [2] -13.2% | viability increase [3] 0.45% | viability [4] 82.9% | viability [5] 83% | inhibition [6] -0.145% | RAM network inhibition [7] 5.28%

Cc1cc(C)n(C(CC(=O)N2CCc3ccccc3C2)C(=O)O)n1 (configuration not stated)
inactive: growth inhibition [1] -3.07% | growth inhibition [2] -0.04% | viability increase [3] 0.01% | viability [4] 102% | viability [5] 95.5% | inhibition [6] 0% | RAM network inhibition [7] 5.81%

O=C(CC1Oc2ccccc2NC1=O)NC1CCCC1 (configuration not stated)
inactive: growth inhibition [1] 1.69% | growth inhibition [2] 2.71% | viability increase [3] 0.05% | viability [4] 103% | viability [5] 102% | inhibition [6] 1.33% | RAM network inhibition [7] 0.1%

COc1cc(OC)cc(-c2cc(NC(C)=O)n[nH]2)c1
inactive: growth inhibition [1] -4.33% | growth inhibition [2] 6.38% | viability increase [3] -3.17% | viability [4] 90.8% | viability [5] 91.3% | inhibition [6] 0.965% | RAM network inhibition [7] 4.1%

COCCCNC(=O)COc1cc(C)c(Cl)c(C)c1
inactive: growth inhibition [1] -3.79% | growth inhibition [2] -2.48% | viability increase [3] -1.76% | viability [4] 95.5% | viability [5] 96.3% | inhibition [6] -0.185% | RAM network inhibition [7] 1.45%

CC(C)Cc1cc(C(=O)Nc2ccc(F)cc2F)no1
inactive: growth inhibition [1] -18.9% | growth inhibition [2] -23.4% | viability increase [3] 1.32% | viability [4] 100% | viability [5] 98.6% | inhibition [6] 0.505% | RAM network inhibition [7] 0.21%

O=C(NC1CCCCCCC1)c1c(O)c2ccccc2[nH]c1=O
inactive: growth inhibition [1] -3.12% | growth inhibition [2] 8.01% | viability increase [3] -4.23% | viability [4] 91.6% | viability [5] 92.5% | inhibition [6] 2.4% | RAM network inhibition [7] -0.37%

CN(CC(=O)N1CC=C(c2ccccc2)CC1)S(=O)(=O)c1ccc2c(c1)c(=O)n(C)c(=O)n2C
inactive: growth inhibition [1] -1.64% | growth inhibition [2] -12.2% | viability increase [3] -3.46% | viability [4] 94.1% | viability [5] 80.3% | inhibition [6] 0.26% | RAM network inhibition [7] 5.04%

COC(=O)C1=C(C)NC(=O)CC1c1cc2c(cc1Br)OCO2 (configuration not stated)
inactive: growth inhibition [1] 4.83% | growth inhibition [2] 7.57% | viability increase [3] -1.64% | viability [4] 106% | viability [5] 94.7% | inhibition [6] 1.42% | RAM network inhibition [7] 5.87%

O=C(Cn1cnc2c(nnn2-c2ccccc2)c1=O)NCc1ccco1
inactive: growth inhibition [1] 1.43% | growth inhibition [2] 3.14% | viability increase [3] -3.77% | viability [4] 104% | viability [5] 89.8% | inhibition [6] 0.32% | RAM network inhibition [7] 0.83%

O=c1c2cc(-c3ccccc3)sc2ncn1/N=C/c1ccco1
inactive: growth inhibition [1] -7.51% | growth inhibition [2] 0.525% | viability increase [3] -2.49% | viability [4] 96.6% | viability [5] 82% | inhibition [6] 1.5% | RAM network inhibition [7] 5.9%

Cc1cc2cc(CNS(=O)(=O)c3ccccc3)ccc2n1C
inactive: growth inhibition [1] -4.47% | growth inhibition [2] 3.34% | viability increase [3] -1.48% | viability [4] 85.2% | viability [5] 86.2% | inhibition [6] 0.71% | RAM network inhibition [7] 2.49%

CSC1=NCCN1C(=O)COc1ccccc1
inactive: growth inhibition [1] 5.44% | growth inhibition [2] -6.09% | viability increase [3] 1.95% | viability [4] 97.8% | viability [5] 104% | inhibition [6] 1.57% | RAM network inhibition [7] 2.21%

CCOC(=O)c1c(C)oc2cc(Br)c(OC(=O)N3CCOCC3)cc12
inactive: growth inhibition [1] -10.9% | growth inhibition [2] -3.17% | viability increase [3] -0.62% | viability [4] 88% | viability [5] 88.8% | inhibition [6] 0.13% | RAM network inhibition [7] 1.4%

O=C(NCCn1cc(SCC(=O)N2CCOCC2)c2ccccc21)c1ccccc1
inactive: growth inhibition [1] 1.06% | growth inhibition [2] -5.21% | viability increase [3] 0.4% | viability [4] 97% | viability [5] 99.8% | inhibition [6] -0.225% | RAM network inhibition [7] 0.78%

Fc1cc(Br)ccc1Nc1nc2ccccc2n2nnnc12
inactive: growth inhibition [1] -15.9% | growth inhibition [2] -15% | viability increase [3] -4.01% | viability [4] 91.5% | viability [5] 87.2% | inhibition [6] 1.94% | RAM network inhibition [7] 5.36%

COc1ccc2nc(NC(=O)C3CCCN3S(=O)(=O)c3ccc(C)cc3)sc2c1 (configuration not stated)
inactive: growth inhibition [1] -6.88% | growth inhibition [2] -4% | viability increase [3] -1.48% | viability [4] 69.3% | viability [5] 72% | inhibition [6] 1.23% | RAM network inhibition [7] 6.79%

Cn1c(SCC(=O)NCC2CCCO2)nc2c([nH]c3ccccc32)c1=O (configuration not stated)
inactive: growth inhibition [1] 2.66% | growth inhibition [2] -9.87% | viability increase [3] -5.32% | viability [4] 90.5% | viability [5] 91.7% | inhibition [6] 0.065% | RAM network inhibition [7] 2.79%

CN1CCN(S(=O)(=O)c2ccc(NC(=O)c3cccc(S(=O)(=O)N4CCCC4)c3)cc2)CC1
inactive: growth inhibition [1] -5.16% | growth inhibition [2] -5.09% | viability increase [3] -3.98% | viability [4] 89.2% | viability [5] 97.2% | inhibition [6] 2% | RAM network inhibition [7] 9.3%

Fc1cccc(CSc2nc3ccncc3[nH]2)c1
inactive: growth inhibition [1] -13.4% | growth inhibition [2] -9.72% | viability increase [3] -0.81% | viability [4] 94.9% | viability [5] 79.7% | inhibition [6] 1.6% | RAM network inhibition [7] 7.53%

CN1C(=O)CC(N2CCN(c3ncccn3)CC2)C1=O (configuration not stated)
inactive: growth inhibition [1] 1.35% | growth inhibition [2] -4.12% | viability increase [3] 0.31% | viability [4] 103% | viability [5] 100% | inhibition [6] 0.77% | RAM network inhibition [7] 5.07%

Cc1cc2oc3c(c(=O)c2cc1C)C(c1ccc(F)cc1)N(CCCN1CCOCC1)C3=O (configuration not stated)
inactive: growth inhibition [1] 4.43% | growth inhibition [2] -11.3% | viability increase [3] -2.77% | viability [4] 98.5% | viability [5] 96% | inhibition [6] 1.74% | RAM network inhibition [7] 1.83%

CCOC(=O)N1CCN(c2c(Nc3ccc4c(c3)OCCO4)c(=O)c2=O)CC1
inactive: growth inhibition [1] 4.17% | growth inhibition [2] 4.07% | viability increase [3] -1.02% | viability [4] 105% | viability [5] 105% | inhibition [6] 1.1% | RAM network inhibition [7] 2.05%

COc1cccc(C2(O)CCN(C(=O)c3cccs3)CC2)c1
inactive: growth inhibition [1] -9.43% | growth inhibition [2] 6.06% | viability increase [3] 0.71% | viability [4] 91.5% | viability [5] 97% | inhibition [6] 1.58% | RAM network inhibition [7] 5.17%
